Reference: ChEMBL document CHEMBL4706687, “Synthesis and Pharmacological Evaluation of Novel Non-nucleotide Purine Derivatives as P2X7 Antagonists for the Treatment of Neuroinflammation” (J Med Chem, 2021)
Activity calls are given as the source filed them. The calls are words filed in the database; no cut-off is given here.

Experiments:
[1] = biological target: T1, P2X purinoceptor 7 (Homo sapiens) (UniProt Q99572); assay: Antagonist activity at human P2X7 receptor expressed in HEK293 cells assessed as reduction in benzoyl-ATP-induced YO-PRO-1 dye uptake at 10 uM pre-incubated for 20 mins before YO-PRO-1 addition and measured after 25 mins by fluorescence plate reader analysis relative to control; assay type: cell-based; conditions: time 45.0 min
T1 sequence (whole entry): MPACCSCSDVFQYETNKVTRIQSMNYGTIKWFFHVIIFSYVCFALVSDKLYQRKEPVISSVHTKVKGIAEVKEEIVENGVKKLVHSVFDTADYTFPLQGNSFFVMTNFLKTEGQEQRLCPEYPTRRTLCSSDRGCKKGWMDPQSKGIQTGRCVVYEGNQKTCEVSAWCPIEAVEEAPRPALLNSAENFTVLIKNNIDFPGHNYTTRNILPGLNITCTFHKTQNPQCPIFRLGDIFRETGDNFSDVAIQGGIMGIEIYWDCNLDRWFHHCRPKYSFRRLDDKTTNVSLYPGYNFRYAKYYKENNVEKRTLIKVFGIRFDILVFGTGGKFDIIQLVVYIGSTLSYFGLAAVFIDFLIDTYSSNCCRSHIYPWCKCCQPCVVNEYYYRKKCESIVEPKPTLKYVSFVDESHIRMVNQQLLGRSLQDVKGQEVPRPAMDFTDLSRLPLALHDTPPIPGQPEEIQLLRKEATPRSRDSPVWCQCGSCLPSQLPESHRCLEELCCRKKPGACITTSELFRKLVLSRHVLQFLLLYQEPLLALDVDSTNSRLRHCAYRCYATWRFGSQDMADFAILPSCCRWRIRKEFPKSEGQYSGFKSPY
Method in brief: (§1)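 Stably transfected hP2X7-HEK293 cells, 48 h after seeding, in Mg²⁺-free Krebs-HEPES (0.2 mM CaCl₂, pH 7.4). Compound preincubation 20 min, then YO-PRO-1 2 μM, then BzATP 30 μM. Fluorescence at 485/520 nm read for 25 min. Each well normalized to Fmax (0.5% Triton X-100) and Fmin (2 M MnCl₂): F = (Fx − F0)/(Fmax − Fmin). Triplicates from three cultures. IC50 is the concentration halving BzATP-induced uptake.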

[2] = biological target: T1, P2X purinoceptor 7 (Homo sapiens); assay: Antagonist activity at human P2X7 receptor expressed in Xenopus laevis oocytes assessed as reduction in ATP-induced channel currents at 100 uM by TEVC electrophysiology assay relative to control; assay type: cell-based; conditions: Oocyte
Method in brief: (§2)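 Oocytes injected with 50 nL His-tagged hP2X7 cRNA (0.5 mg/mL), kept 1–2 days at 16–18 °C. Recorded in low divalent-cation solution (90 mM NaCl, 0.5 mM CaCl₂, 5 mM HEPES) at −70 mV. ATP 300 μM for 2 s after 3 min static compound incubation. Current normalized to control amplitude. Triplicates from three oocytes, two frogs.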

[3] = biological target: T1, P2X purinoceptor 7 (Homo sapiens); assay: Antagonist activity at human P2X7 receptor expressed in Xenopus laevis oocytes assessed as reduction in ATP-induced channel currents at 1 uM by TEVC electrophysiology assay relative to control; assay type: cell-based; conditions: Oocyte, filed as antagonist; method in brief: as §2
[4] = biological target: T1, P2X purinoceptor 7 (Homo sapiens); assay: Antagonist activity at human P2X7 receptor expressed in HEK293 cells assessed as reduction in benzoyl-ATP-induced YO-PRO-1 dye uptake at 1 uM pre-incubated for 20 mins before YO-PRO-1 addition and measured after 25 mins by fluorescence plate reader analysis relative to control; assay type: cell-based; conditions: filed as antagonist, time 45.0 min; method in brief: as §1
[5] = biological target: T1, P2X purinoceptor 7 (Homo sapiens); assay: Antagonist activity at human P2X7 receptor expressed in HEK293 cells assessed as reduction in benzoyl-ATP-induced intracellular Ca2+ level by Fura-2 dye based fluorescence assay; assay type: cell-based; conditions: filed as antagonist
Method in brief: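 hP2X7-HEK293 cells 24–48 h after seeding, loaded with Fura-2-AM 8 μM for 1 h, then washed in Mg²⁺-free Tyrode (2 mM CaCl₂, pH 7.4) for 15–30 min with compound present. Excitation 340/380 nm, emission 520 nm. Basal recording, then BzATP injected (100 μM final). [Ca²⁺]c from Grynkiewicz equation. Blockade as percent of BzATP peak in Tyrode-only wells; triplicates.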

P2X purinoceptor 7 = biological target: T2, P2X purinoceptor 7 (Homo sapiens, UniProt Q99572); assay: Antagonist activity at human P2X7 receptor expressed in HEK293 cells assessed as reduction in benzoyl-ATP-induced YO-PRO-1 dye uptake pre-incubated for 20 mins before YO-PRO-1 addition and measured after 25 mins by fluorescence plate reader analysis relative to control; assay type: cell-based; method in brief: as §1
T2 sequence (Q99572 whole entry): T1 sequence (whole entry)

Peritoneal macrophage = assay: Inhibition of Il-1beta production in LPS-stimulated C57BL/6 mouse peritoneal macrophages pre-incubated for 15 mins followed by ATP addition for 30 mins by ELISA method; assay type: functional, tissue-based; conditions: time 45.0 min
Method in brief: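 Thioglycolate-elicited peritoneal macrophages from 6–8-week male C57BL/6 mice, 3 × 10⁵ cells/well. Primed 4 h with LPS 1 μg/mL (E. coli 026:B6), then serum-free DMEM with compound for 15 min, then ATP for 30 min. Supernatant IL-1β measured by ELISA, expressed as percent of ATP-only control. Triplicates from three mice.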

| inhibition [1] | inhibition [2] | Compound | also measured |
| --- | --- | --- | --- |
| 4% | 2% | CNc1nc(Cl)nc2c1ncn2S(=O)(=O)c1ccccc1Cl | – |
| – | 11% | O=C(Cn1cnc2c(-c3ccccc3)ncnc21)c1ccc(Cl)cc1Cl | inhibition ([1]; filed as antagonist): 62%; inhibition [5]: Active; IC50 (P2X purinoceptor 7): 6 µM |
| – | 11% | O=C(Cn1cnc2c(Cl)ncnc21)c1ccc(Cl)cc1 | inhibition ([1]; filed as antagonist): 55%; IC50 (P2X purinoceptor 7): 10 µM |
| 7% | 5% | O=C(c1ccccc1Cl)n1cnc2c(Cl)ncnc21 | – |
| 1% | 0% | COc1ncnc2c1ncn2C(=O)c1ccccc1Cl | – |
| inactive | 8% | COc1ncnc2c1ncn2S(=O)(=O)c1ccccc1Cl | – |
| 16% | 9% | Cn1cnc2c(=O)n(Cc3ccccc3Cl)c(Cl)nc21 | – |
| 17% | 9% | O=S(=O)(c1ccccc1Cl)n1cnc2c(Cl)ncnc21 | – |
| 5% | 5% | Cn1cnc2c1c(=O)n(C(=O)c1ccccc1Cl)c(=O)n2C | – |
| 34% | 7% | O=C(Cn1cnc2c(Cl)ncnc21)c1ccc(F)cc1 | – |
| 25% | 14% | COc1ncnc2c1ncn2CC(=O)c1ccc(Cl)cc1Cl | – |
| 19% | 6% | O=C(CCn1cnc2c(Cl)ncnc21)c1ccc(Cl)cc1Cl | – |

The remaining lines, values behind:

| Compound | inhibition [1] | inhibition [2] | also measured |
| --- | --- | --- | --- |
| O=C(NCC1(N2CCN(c3ccccc3)CC2)CCOCC1)c1cccnc1Sc1ccccc1 | – | – | inhibition [3]: 49%; inhibition [4]: 56% |
| Cn1cnc2c1c(=O)n(CC(=O)c1ccc(Cl)cc1Cl)c(=O)n2C | inactive | 2% | – |
| Cn1c(=O)c2c(ncn2S(=O)(=O)c2ccc(F)cc2Cl)n(C)c1=O | 20% | inactive | – |
| O=C(Cn1cnc2c(Cl)nc(Cl)nc21)c1ccc(Cl)cc1Cl | – | 24% | inhibition ([1]; filed as antagonist): 41%; IC50 (P2X purinoceptor 7): 13 µM |
| O=S(=O)(c1ccccc1Cl)n1cnc2c(Cl)nc(Cl)nc21 | – | 2% | inhibition ([1]; filed as antagonist): 46%; IC50 (P2X purinoceptor 7): 10.2 µM |
| Cc1cc(F)ccc1S(=O)(=O)n1cnc2c1c(=O)n(C)c(=O)n2C | 23% | inactive | – |
| Nc1nc(Cl)c2ncn(S(=O)(=O)c3ccccc3Cl)c2n1 | 9% | inactive | – |
| O=C(Cn1cnc2c(Cl)nc(F)nc21)c1ccc(Cl)cc1Cl | 27% | 24% | – |
| Cn1c(=O)c2c(ncn2CC(=O)c2ccc(Cl)cc2Cl)n(C)c1=O | 0% | 10% | – |
| O=C(Cn1cnc2c(I)nc(Cl)nc21)c1ccc(Cl)cc1Cl | 14% | 6% | – |
| Cn1c(=O)c2c(ncn2S(=O)(=O)c2ccc(F)cc2F)n(C)c1=O | 7% | 1% | – |
| Cn1c(=O)c2c(ncn2S(=O)(=O)c2cc(Cl)ccc2Cl)n(C)c1=O | 4% | inactive | – |
| Cn1c(=O)c2c(ncn2S(=O)(=O)c2ccccc2Cl)n(C)c1=O | – | 28% | inhibition (Peritoneal macrophage): Dose-dependent effect; inhibition ([1]; filed as antagonist): 52%; IC50 (P2X purinoceptor 7): 10 µM |
| Nc1nc(Cl)c2ncn(CC(=O)c3ccc(Cl)cc3Cl)c2n1 | 4% | 6% | – |
| Cn1c(=O)c2c(ncn2S(=O)(=O)c2ccc(F)cc2)n(C)c1=O | 10% | inactive | – |
| Cn1c(=O)c2c(ncn2S(=O)(=O)c2ccc(Cl)cc2Cl)n(C)c1=O | 7% | 9% | – |
| Cn1c(=O)c2c(ncn2S(=O)(=O)c2ccc(C(F)(F)F)cc2Cl)n(C)c1=O | 5% | inactive | – |
| CNc1nc(Cl)nc2c1ncn2CC(=O)c1ccc(Cl)cc1Cl | 2% | 5% | – |
